These results are taken from ChEMBL document CHEMBL1153632, “HCV NS5B polymerase inhibitors 1: Synthesis and in vitro activity of 2-(1,1-dioxo-2H-[1,2,4]benzothiadiazin-3-yl)-1-hydroxynaphthalene derivatives” (Bioorg Med Chem Lett, 2009).

Molecules are shown by their SMILES. Where only a bound is given, the exact number is not on record here.

For one series, the system named is Hepatitis C virus. As to the kind of experiment: Antiviral activity against HCV 1b infected in human HuH7 cells after 46 to 50 hrs by luc/neo ET replicon assay. Conditions: genotype 1b, Huh-7. The class given is functional, organism-based, Hepacivirus hominis. The essentials:
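Huh-7 cells stably carrying luc/neo ET replicon, grown in DMEM with 10% FCS, were seeded at 5 × 10³ cells/well. Serially diluted compounds were added about 24 h after plating, at 1% final DMSO. After 46–50 h exposure, cells were lysed with BrightGLO reagent for 2 min at 20 °C and luminescence was read.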
(In antiviral work, replicon cells carry a viral genome segment that copies itself.)

Series [1] in a line: Inhibition of HCV isolate HC-J4 NS5B deltaC21 polymerase. Also on record: species or system Hepatitis C virus isolate HC-J4. Put shortly: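 Genotype 1b J4 ΔC21 enzyme (5 nM) in 20 mM Tris pH 7.5 with 5 mM MgCl₂, 5 mM KCl, 1 mM EDTA, 2 mM DTT and 0.01% BSA, room temperature. Serial DMSO dilutions were preincubated with enzyme for 5 min. Reaction was started with 250 nM 5′-biotin-rU₁₂ primer, poly-rA template, UTP and ³H-UTP, in 5% DMSO, and run 2 h. Stopped with EDTA/streptavidin SPA beads, then CsCl; scintillation counting.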

Series [2] in a line: Cytotoxicity against human HuH7 cells. The class given is cell-based, Huh-7.
A short description of series [3]: Inhibition of HCV 1a NS5B polymerase. Also on record: species or system Hepatitis C virus subtype 1a.

The compound `CC(C)CCn1c(=O)c(C2=NS(=O)(=O)c3ccccc3N2)c(O)c2ccccc21` came in with an EC50 in the series on Hepatitis C virus of 0.417 µM.

`COc1c(C2=NS(=O)(=O)c3cc(NS(C)(=O)=O)ccc3N2)c(O)c2ccccc2c1CCC(C)C` came in with an IC50 in series [1] of 0.037 µM. Also, the half-maximal effective concentration (EC50) in the series on Hepatitis C virus was 2.9 µM. In series [2], this compound gave a half-maximal cytotoxic concentration (CC50) of 120 µM.

In series [1], `CC(C)CCc1cc(C2=NS(=O)(=O)c3cc(NS(C)(=O)=O)ccc3N2)c(O)c2ccccc12` yielded an IC50 of 0.15 µM. In the series with Hepatitis C virus, this compound came in with an EC50 of 4.3 µM. In series [2], this compound showed a CC50 of more than 100 µM.

For `CC(C)CCc1c(O)c2c(c3ccccc13)OCN1C2=NS(=O)(=O)c2cc(NS(C)(=O)=O)ccc21`, it took 0.53 µM to reach half-maximal inhibition in series [1] (IC50). Further, it took 34 µM to reach a half-maximal effect in the series with Hepatitis C virus (EC50). In series [2], the CC50 was more than 100 µM.

On to `CC(C)CC[C@@]1(C)C(=O)C(C2=NS(=O)(=O)c3cc(NS(C)(=O)=O)ccc3N2)=C(O)c2ccccc21`, for which the IC50 was found to be 0.00125 µM in series [3] and 0.00033 µM in series [1].

Compound `COc1c(C2=NS(=O)(=O)c3cc(NS(C)(=O)=O)ccc3N2)c(OC)c2ccccc2c1CCC(C)C` returned a half-inhibitory concentration (IC50) in series [1] of 0.63 µM. In the series with Hepatitis C virus, this compound displayed a 50% effective concentration (EC50) of more than 100 µM. The compound further gave a cytotoxic concentration (CC50) in series [2] of 40 µM.

In series [1], `COc1c(C2=NS(=O)(=O)c3ccccc3N2)cc(CCC(C)C)c2ccccc12` registered an IC50 of 27 µM. For the same compound, it took 9.5 µM to reach a half-maximal effect in the series with Hepatitis C virus (EC50). Moreover, the midpoint of cytotoxicity in series [2], the CC50, lay at 13 µM.

In the case of `CC(C)CCc1c(F)c(C2=NS(=O)(=O)c3cc(NS(C)(=O)=O)ccc3N2)c(O)c2ccccc12`, the IC50 in series [1] is 0.031 µM. In the series on Hepatitis C virus, this compound came in with a concentration for a half-maximal effect (EC50) of 2.7 µM. Besides, the cytotoxic concentration (CC50) in series [2] is more than 100 µM.

The compound `CC(C)CCc1c(O)c2c(c3ccccc13)OCN1C2=Nc2ccc(NS(C)(=O)=O)cc2S1(=O)=O` yielded a concentration for half-maximal inhibition (IC50) in series [1] of 1.3 µM. The compound also registered an EC50 in the series with Hepatitis C virus of 12 µM. In series [2], this compound displayed a cytotoxic concentration (CC50) of 35 µM.

Regarding `CC(C)CCc1cc(C2=NS(=O)(=O)c3ccccc3N2)c(O)c2ccccc12`, the half-inhibitory concentration (IC50) in series [1] came out at 8.4 µM. The compound further had an EC50 in the series on Hepatitis C virus of 26 µM. The same compound gave a half-maximal cytotoxic concentration (CC50) in series [2] of 37 µM.

Consider `COc1c(C2=NS(=O)(=O)c3cc(NS(C)(=O)=O)ccc3N2)c(O)c(CCC(C)C)c2ccccc12`, for which the 50% inhibitory concentration (IC50) in series [1] came out at 0.005 µM. The compound further had a concentration giving a half-maximal response (EC50) with Hepatitis C virus of 1.1 µM. Moreover, the 50% cytotoxic concentration (CC50) in series [2] came out at 110 µM.

Regarding `COc1c(C2=NS(=O)(=O)c3cc(NS(C)(=O)=O)ccc3N2)cc(CCC(C)C)c2ccccc12`, in series [1], the 50% inhibitory concentration (IC50) came to 0.048 µM. Moreover, the concentration giving a half-maximal response (EC50) with Hepatitis C virus is 21 µM. Also, in series [2], half-maximal cytotoxicity (CC50) was put at 51 µM.

Turning to `CC(C)CCc1c2c(c(O)c3ccccc13)C1=NS(=O)(=O)c3cc(NS(C)(=O)=O)ccc3N1CO2`, in series [1], it took 8.7 µM to reach half-maximal inhibition (IC50). This compound registered a concentration giving a half-maximal response (EC50) with Hepatitis C virus of more than 100 µM. This compound had a 50% cytotoxic concentration (CC50) in series [2] of more than 100 µM.

In series [1], `CC(C)CCc1c(F)c(C2=NS(=O)(=O)c3ccccc3N2)c(O)c2ccccc12` displayed a half-maximal inhibitory concentration (IC50) of 0.11 µM. Also, in the series on Hepatitis C virus, the EC50 worked out at 19 µM. In series [2], this compound yielded a CC50 of 12 µM.

With `CC(C)CCC1(O)C(=O)C(C2=NS(=O)(=O)c3cc(NS(C)(=O)=O)ccc3N2)=C(O)c2ccccc21` (stereo not given), the IC50 in series [1] is less than 0.005 µM. In the series on Hepatitis C virus, this compound registered an EC50 of 0.019 µM. In series [2], this compound yielded a half-maximal cytotoxic concentration (CC50) of more than 100 µM.

`CC(C)CCc1c2c(c(O)c3ccccc13)C1=Nc3ccc(NS(C)(=O)=O)cc3S(=O)(=O)N1CO2` yielded an IC50 in series [1] of 0.49 µM. In addition, the EC50 in the series on Hepatitis C virus was determined as 8.4 µM. Moreover, the CC50 in series [2] came out at 33 µM.

A word on the EC50: it is the midpoint of the concentration-response curve. Usually IC50 stands for the concentration that gives 50% inhibition. A low value points to inhibition by little substance. What is called CC50 is the concentration giving 50% cytotoxicity.
